This is an account of results in ChEMBL document CHEMBL1138658, “Novel 2-aminotetralin and 3-aminochroman derivatives as selective serotonin 5-HT7 receptor agonists and antagonists” (J Med Chem, 2004).

The term Ki denotes a measure of affinity in units of concentration, obtained from inhibition or displacement. Read a low Ki as a stronger hold on the target. Broadly, the IC50 is the concentration needed to halve the response being measured. Read a low IC50 as inhibition by little substance.

For test [1], the target named is T1, Adrenergic receptor alpha-1 (Rattus norvegicus, UniProt P15823+P23944+P43140).
T1 sequence (P15823 whole entry): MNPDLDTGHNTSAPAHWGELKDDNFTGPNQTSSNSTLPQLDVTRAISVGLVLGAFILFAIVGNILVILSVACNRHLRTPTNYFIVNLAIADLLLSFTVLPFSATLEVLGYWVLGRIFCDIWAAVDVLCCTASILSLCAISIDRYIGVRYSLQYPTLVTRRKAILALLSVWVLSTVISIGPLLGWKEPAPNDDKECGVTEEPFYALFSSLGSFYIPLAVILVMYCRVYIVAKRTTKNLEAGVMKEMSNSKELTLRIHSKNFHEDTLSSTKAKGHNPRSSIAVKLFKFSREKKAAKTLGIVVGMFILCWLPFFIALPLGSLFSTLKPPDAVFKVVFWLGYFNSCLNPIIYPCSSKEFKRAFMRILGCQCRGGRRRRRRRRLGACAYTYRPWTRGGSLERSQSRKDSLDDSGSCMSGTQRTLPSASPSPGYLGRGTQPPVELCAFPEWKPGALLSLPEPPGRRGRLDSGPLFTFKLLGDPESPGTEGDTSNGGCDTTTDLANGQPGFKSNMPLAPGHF
T1 sequence (P23944 whole entry): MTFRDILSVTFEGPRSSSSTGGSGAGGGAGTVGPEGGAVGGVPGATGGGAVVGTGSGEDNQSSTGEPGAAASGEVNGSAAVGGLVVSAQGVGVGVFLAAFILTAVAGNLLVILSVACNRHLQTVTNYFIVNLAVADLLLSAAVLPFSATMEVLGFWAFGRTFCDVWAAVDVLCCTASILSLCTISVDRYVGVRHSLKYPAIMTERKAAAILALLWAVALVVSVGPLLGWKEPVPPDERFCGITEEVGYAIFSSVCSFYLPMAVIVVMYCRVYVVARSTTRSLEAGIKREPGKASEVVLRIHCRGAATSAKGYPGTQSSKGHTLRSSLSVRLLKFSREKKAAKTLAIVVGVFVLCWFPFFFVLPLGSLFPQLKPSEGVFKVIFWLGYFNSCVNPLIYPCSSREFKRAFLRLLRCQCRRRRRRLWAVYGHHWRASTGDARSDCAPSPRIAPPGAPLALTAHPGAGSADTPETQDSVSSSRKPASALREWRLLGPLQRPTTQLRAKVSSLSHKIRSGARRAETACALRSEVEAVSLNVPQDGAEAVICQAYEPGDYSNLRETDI
T1 sequence (P43140 whole entry): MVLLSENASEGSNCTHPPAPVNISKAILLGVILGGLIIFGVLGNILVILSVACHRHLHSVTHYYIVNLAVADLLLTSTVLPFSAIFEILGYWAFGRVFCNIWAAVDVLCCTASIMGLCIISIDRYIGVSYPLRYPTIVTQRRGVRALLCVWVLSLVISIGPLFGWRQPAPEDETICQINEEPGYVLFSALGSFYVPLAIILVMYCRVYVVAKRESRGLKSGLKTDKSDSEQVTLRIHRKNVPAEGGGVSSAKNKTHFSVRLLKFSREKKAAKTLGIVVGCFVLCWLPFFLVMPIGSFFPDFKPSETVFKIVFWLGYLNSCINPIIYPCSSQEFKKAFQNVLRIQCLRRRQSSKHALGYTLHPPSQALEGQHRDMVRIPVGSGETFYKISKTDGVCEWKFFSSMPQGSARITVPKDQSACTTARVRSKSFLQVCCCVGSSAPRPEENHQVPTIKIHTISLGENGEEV
The experiment in a line: Inhibition of [3H]prazosin binding to rat cortex Alpha 1 receptor.

Test [2] deals with Muscarinic acetylcholine receptor. The experiment in a line: Inhibition of [3H]- QNB binding to rat cortex muscarinic receptor.
Test [3] in a line: Inhibition of [3H]- LSD binding to 5-HT5 receptor expressed in CHO cells. The format is cell-based.
The target of a further test is Adrenergic receptor beta (Rattus norvegicus, UniProt P18090+P10608+P26255). In words: Inhibition of [3H]DHA binding to rat cortex Beta receptor.
Test [4] addresses Serotonin 3 (5-HT3) receptor. The experiment in a line: Inhibition of [3H]GR-65630 binding to rabbit ileum muscularis 5-HT3 receptor. The format is tissue-based, Oryctolagus cuniculus.
For test [5], the target named is 5-hydroxytryptamine receptor 4 (Cavia porcellus, UniProt O70528). In words: Inhibition of [3H]- GR-113808 binding to guinea pig striatum 5-HT4 receptor. The format is tissue-based.
The target in test [6] is T2, 5-hydroxytryptamine receptor 6 (Rattus norvegicus, UniProt P31388). The experiment in a line: Inhibition of [3H]5-HT binding to rat 5-HT6 receptor.
Test [7] has as its target T3, 5-hydroxytryptamine receptor 1A (Rattus norvegicus, UniProt P19327).
T3 sequence (P19327 whole entry): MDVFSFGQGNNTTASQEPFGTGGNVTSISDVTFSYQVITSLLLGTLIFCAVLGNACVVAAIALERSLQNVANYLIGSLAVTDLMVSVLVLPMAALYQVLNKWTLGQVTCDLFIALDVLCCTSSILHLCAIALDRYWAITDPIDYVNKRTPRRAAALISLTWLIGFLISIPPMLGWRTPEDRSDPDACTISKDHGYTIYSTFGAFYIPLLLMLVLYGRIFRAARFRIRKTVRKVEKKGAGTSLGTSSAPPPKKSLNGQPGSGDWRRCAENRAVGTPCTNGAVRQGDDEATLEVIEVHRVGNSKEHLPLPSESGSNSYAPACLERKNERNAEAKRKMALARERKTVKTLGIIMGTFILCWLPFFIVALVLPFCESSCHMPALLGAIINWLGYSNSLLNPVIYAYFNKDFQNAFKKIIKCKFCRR
The experiment in a line: Inhibition of [3H]8-OH-DPAT binding to rat 5-hydroxytryptamine 1A receptor. An outline of the steps: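 Radioligand [3H]-8-OH-DPAT; receptor source either CHO cells expressing human 5-HT1A or rat hippocampal cells.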

The target of test [8] is T4, 5-hydroxytryptamine receptor 1A (Homo sapiens, UniProt P08908).
T4 sequence (P08908 whole entry): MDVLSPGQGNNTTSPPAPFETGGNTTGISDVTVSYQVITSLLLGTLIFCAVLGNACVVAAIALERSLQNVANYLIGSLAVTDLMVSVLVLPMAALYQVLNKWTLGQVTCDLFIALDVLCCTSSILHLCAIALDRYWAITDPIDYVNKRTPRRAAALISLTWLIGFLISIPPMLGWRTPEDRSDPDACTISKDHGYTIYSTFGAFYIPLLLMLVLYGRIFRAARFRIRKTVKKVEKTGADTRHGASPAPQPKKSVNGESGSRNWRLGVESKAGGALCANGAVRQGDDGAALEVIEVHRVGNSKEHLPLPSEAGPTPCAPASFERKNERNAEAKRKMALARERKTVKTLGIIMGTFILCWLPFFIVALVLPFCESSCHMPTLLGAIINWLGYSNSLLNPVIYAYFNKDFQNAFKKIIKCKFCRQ
In words: Inhibition of [3H]8-OH-DPAT binding to human 5-HT1A receptor. An outline of the steps: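 Human 5-HT1A receptor expressed in CHO cells, labelled with [3H]-8-OH-DPAT.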

The target in test [9] is T2, 5-hydroxytryptamine receptor 6. The experiment in a line: Inhibition of [3H]-5-HT binding to rat 5-HT6 receptor.

T2 sequence (P31388 whole entry): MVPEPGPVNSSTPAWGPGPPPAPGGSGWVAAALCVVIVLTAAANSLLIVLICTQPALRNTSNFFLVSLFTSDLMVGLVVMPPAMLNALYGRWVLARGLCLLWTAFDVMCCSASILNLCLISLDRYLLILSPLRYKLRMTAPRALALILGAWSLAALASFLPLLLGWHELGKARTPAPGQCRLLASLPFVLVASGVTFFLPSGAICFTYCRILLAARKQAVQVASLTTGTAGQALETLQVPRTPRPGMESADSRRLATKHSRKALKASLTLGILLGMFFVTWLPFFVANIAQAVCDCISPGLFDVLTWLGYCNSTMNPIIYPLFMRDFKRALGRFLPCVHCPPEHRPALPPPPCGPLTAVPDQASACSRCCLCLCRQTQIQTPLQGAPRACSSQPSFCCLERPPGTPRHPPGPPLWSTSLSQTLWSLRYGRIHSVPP
Chain of 5-hydroxytryptamine receptor 4 (O70528 whole entry): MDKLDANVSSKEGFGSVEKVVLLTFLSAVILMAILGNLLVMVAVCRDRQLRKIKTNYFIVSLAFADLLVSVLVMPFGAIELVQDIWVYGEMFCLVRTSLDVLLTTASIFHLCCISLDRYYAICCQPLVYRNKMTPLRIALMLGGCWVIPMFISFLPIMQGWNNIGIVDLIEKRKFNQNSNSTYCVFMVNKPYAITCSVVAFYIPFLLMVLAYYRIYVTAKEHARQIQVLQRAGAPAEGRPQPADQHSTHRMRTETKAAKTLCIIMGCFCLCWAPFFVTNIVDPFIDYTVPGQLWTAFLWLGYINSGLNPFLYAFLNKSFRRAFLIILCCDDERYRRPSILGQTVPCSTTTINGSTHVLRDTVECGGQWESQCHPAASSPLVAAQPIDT

`COc1cccc(OC)c1-c1cccc2c1CC[C@H](N(C)C)C2`: the Ki is 3670 nM in test [1]; more than 1000 nM in [2]; 65 nM in [3]; more than 1000 nM at Adrenergic receptor beta; 1420 nM in [7]; 1420 nM in test [8]. Besides, the IC50 in [4], in [5] and in test [6] was more than 1000 nM throughout.

As to `CCCN(CCC)[C@H]1CCc2c(cccc2-c2c(OC)cccc2OC)C1`, the Ki is more than 1000 nM in [1]; more than 1000 nM in test [2]; more than 1000 nM on Adrenergic receptor beta; more than 900 nM in test [9]; 347 nM in [7]; 347 nM in test [8].
